From ChEMBL document CHEMBL4354819, “Discovery of Novel Small Molecule Dual Inhibitors Targeting Toll-Like Receptors 7 and 8” (J Med Chem, 2019)
Active and inactive are the calls of the source. The rule behind the calls is not given here.

Assays:
Assay type in all cases: cell-based
[1] = molecular target: Toll-like receptor 4 (Homo sapiens) (UniProt O00206); experiment: Inhibition of human TLR4 expressed in HEK293 cells assessed as reduction in LPS-induced NFkappaB production at 1.5 to 5 uM incubated for 16 hrs by quanti-blue SEAP assay
Outline: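 Selectivity panel in stably transfected HEK 293-Blue cells, each overexpressing one human TLR with an inducible SEAP reporter. Agonists: Pam3CSK4 (TLR1/2), Pam2CSK4 (TLR2/6), poly(I:C) (TLR3), LPS (TLR4), R848 (TLR7/8), ODN 2006 (TLR9). Cells were exposed to compound for 16 h. Activity = (raw − untreated)/(ligand + solvent − untreated), with ligand + solvent set as 100%.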

[2] = molecular target: T1, Toll-like receptor 7 (Homo sapiens) (UniProt Q9NYK1); experiment: Inhibition of human TLR7 expressed in HEK293 cells assessed as reduction in R848-induced NFkappaB production incubated for 16 hrs by quanti-blue SEAP assay
T1 sequence (whole entry): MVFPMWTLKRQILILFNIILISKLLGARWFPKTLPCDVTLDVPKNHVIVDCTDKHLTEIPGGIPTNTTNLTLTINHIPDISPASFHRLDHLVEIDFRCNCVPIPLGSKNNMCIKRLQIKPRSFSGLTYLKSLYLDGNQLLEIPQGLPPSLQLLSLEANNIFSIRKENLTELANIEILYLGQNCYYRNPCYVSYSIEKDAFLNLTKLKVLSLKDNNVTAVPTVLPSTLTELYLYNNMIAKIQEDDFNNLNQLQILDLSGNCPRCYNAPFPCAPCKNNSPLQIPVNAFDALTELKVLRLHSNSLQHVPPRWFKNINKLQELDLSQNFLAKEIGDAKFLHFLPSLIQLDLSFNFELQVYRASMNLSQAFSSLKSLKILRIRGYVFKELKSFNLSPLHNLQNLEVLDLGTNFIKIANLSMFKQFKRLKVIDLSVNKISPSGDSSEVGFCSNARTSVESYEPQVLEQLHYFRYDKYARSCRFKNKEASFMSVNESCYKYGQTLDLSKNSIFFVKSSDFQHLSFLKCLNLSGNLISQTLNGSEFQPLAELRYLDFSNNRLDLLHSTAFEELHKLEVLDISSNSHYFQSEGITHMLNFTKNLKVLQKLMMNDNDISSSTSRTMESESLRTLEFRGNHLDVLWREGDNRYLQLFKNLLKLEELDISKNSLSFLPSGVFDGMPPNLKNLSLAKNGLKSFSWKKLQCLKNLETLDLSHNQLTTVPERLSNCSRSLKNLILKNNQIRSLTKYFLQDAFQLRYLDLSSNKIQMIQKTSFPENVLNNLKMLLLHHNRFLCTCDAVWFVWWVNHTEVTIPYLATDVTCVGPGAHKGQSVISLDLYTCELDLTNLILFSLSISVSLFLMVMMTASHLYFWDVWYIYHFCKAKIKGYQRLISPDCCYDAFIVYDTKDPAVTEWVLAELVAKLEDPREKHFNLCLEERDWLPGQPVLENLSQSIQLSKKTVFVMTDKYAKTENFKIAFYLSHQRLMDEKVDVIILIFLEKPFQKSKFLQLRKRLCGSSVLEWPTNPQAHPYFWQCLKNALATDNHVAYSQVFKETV
Outline: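 HEK 293-Blue cells stably expressing hTLR7 or hTLR8 with an inducible SEAP reporter were incubated 16 h with compound under 1 µg/mL R848 stimulation. SEAP was read at 620 nm. Data were normalized to the R848 control, and IC50 was taken from concentration-response curves. […] Mean ± s.d., n = 3 independent experiments.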

Toll-like receptor 8 = molecular target: T2, Toll-like receptor 8 (Homo sapiens, UniProt Q9NR97); experiment: Inhibition of human TLR8 expressed in HEK293 cells assessed as reduction in ssRNA-induced NFkappaB production incubated for 16 hrs by quanti-blue SEAP assay
T2 sequence (Q9NR97 whole entry): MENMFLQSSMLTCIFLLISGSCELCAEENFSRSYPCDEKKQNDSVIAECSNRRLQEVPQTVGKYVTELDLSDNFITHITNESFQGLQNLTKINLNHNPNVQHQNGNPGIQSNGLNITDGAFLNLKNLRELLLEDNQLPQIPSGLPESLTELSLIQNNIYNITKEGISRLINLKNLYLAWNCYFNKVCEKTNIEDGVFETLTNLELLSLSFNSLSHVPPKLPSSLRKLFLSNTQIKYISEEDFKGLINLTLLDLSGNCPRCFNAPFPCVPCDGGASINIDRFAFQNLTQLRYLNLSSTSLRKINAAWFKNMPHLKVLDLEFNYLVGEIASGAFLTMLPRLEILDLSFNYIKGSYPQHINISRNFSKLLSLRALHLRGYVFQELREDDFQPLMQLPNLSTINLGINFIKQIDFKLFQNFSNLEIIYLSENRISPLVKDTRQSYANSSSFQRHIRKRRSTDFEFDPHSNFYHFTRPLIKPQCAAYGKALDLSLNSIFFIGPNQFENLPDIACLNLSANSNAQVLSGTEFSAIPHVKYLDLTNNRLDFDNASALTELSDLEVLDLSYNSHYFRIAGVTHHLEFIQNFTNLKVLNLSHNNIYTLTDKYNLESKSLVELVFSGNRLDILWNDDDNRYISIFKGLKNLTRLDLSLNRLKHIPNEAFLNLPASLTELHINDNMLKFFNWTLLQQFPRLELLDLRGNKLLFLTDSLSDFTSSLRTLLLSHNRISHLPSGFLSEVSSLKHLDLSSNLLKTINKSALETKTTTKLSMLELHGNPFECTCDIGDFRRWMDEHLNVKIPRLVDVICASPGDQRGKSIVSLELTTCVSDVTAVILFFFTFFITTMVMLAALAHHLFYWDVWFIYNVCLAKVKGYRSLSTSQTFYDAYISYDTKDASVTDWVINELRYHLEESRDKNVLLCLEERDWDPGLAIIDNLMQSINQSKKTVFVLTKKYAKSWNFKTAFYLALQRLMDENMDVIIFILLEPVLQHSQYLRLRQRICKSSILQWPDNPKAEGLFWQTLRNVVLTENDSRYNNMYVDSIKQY
Outline: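 HEK 293 hTLR8 SEAP reporter cells were stimulated with ssRNA (ssRNA-Lyo-40) and incubated with compound for 16 h. Data were normalized as (raw − untreated)/(ligand + solvent − untreated), with ligand + solvent set as 100%. Mean ± s.d., n = 3 independent experiments.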

Sequence of Toll-like receptor 4 (Homo sapiens) (O00206 whole entry): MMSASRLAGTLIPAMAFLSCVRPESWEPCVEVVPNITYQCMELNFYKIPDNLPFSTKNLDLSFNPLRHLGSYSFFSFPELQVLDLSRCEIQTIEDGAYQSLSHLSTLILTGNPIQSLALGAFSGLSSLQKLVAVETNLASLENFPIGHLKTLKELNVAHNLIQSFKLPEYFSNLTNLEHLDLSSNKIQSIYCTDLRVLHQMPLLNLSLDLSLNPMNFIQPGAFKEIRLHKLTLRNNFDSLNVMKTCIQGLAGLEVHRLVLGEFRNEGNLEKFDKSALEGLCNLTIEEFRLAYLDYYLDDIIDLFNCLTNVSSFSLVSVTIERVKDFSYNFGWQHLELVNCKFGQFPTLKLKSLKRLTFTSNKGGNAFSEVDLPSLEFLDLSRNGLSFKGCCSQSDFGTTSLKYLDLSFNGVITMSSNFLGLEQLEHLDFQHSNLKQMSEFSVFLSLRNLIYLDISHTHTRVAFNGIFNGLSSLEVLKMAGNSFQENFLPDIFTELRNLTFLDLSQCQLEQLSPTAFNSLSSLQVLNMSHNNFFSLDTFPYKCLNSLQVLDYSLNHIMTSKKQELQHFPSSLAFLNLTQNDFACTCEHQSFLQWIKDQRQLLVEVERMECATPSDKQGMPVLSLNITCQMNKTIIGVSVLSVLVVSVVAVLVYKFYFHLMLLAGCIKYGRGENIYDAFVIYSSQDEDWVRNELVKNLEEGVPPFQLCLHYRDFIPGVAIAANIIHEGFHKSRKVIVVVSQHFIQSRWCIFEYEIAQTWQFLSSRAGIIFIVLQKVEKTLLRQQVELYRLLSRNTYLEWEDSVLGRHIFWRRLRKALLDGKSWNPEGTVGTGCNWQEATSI

inhibition [1] | inhibition [2] | IC50 (Toll-like receptor 8) | Structure (SMILES)
inactive | Dose-dependent effect | – | O=C(Nc1ccc(Oc2cc(C(F)(F)F)cc(C(F)(F)F)c2)cc1)c1c(F)cccc1Cl
– | – | 0.62 µM | O=[N+]([O-])c1c(I)cccc1Oc1ccc(-c2nnco2)cc1
